Test results as given in ChEMBL document CHEMBL4033783, “Adventures in Scaffold Morphing: Discovery of Fused Ring Heterocyclic Checkpoint Kinase 1 (CHK1) Inhibitors” (J Med Chem, 2018).
pIC50: −log10 of the molar value. In brackets after ≈: the same amount, converted by molar mass. Blank lines part the entries; values can stand above or below the compound they belong to.

Assays:
[1] = biological target: T1, Serine/threonine-protein kinase Chk1 (Homo sapiens, UniProt O14757); test: Inhibition of CHK1 (unknown origin)
T1 sequence (O14757 whole entry): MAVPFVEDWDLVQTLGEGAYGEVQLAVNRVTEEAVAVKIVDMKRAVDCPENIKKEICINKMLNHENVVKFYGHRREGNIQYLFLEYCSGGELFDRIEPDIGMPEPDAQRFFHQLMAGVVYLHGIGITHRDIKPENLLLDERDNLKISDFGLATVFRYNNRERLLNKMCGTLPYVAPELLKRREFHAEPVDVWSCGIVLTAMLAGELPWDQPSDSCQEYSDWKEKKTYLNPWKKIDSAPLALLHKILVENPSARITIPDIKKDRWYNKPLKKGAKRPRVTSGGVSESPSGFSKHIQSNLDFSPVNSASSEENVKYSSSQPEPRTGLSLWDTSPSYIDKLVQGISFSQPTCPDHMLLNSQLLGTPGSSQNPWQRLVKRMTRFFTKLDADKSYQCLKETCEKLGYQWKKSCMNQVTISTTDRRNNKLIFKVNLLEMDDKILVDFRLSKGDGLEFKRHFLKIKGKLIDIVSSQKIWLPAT

[2] = Aqueous solubility of the compound in pH 7.4 phosphate buffer by LC-UV analysis; assay type: physicochemical
[3] = Intrinsic clearance in Sprague-Dawley rat liver microsomes at […] after 2 mins in presence of NADPH by HPLC analysis; assay type: ADME, Microsome
[4] = system: Liver; test: Intrinsic clearance in human liver microsomes; assay type: ADME, microsome
[5] = biological target: Voltage-gated inwardly rectifying potassium channel KCNH2 (Homo sapiens, UniProt Q12809)
Sequence of Voltage-gated inwardly rectifying potassium channel KCNH2 (Q12809 whole entry): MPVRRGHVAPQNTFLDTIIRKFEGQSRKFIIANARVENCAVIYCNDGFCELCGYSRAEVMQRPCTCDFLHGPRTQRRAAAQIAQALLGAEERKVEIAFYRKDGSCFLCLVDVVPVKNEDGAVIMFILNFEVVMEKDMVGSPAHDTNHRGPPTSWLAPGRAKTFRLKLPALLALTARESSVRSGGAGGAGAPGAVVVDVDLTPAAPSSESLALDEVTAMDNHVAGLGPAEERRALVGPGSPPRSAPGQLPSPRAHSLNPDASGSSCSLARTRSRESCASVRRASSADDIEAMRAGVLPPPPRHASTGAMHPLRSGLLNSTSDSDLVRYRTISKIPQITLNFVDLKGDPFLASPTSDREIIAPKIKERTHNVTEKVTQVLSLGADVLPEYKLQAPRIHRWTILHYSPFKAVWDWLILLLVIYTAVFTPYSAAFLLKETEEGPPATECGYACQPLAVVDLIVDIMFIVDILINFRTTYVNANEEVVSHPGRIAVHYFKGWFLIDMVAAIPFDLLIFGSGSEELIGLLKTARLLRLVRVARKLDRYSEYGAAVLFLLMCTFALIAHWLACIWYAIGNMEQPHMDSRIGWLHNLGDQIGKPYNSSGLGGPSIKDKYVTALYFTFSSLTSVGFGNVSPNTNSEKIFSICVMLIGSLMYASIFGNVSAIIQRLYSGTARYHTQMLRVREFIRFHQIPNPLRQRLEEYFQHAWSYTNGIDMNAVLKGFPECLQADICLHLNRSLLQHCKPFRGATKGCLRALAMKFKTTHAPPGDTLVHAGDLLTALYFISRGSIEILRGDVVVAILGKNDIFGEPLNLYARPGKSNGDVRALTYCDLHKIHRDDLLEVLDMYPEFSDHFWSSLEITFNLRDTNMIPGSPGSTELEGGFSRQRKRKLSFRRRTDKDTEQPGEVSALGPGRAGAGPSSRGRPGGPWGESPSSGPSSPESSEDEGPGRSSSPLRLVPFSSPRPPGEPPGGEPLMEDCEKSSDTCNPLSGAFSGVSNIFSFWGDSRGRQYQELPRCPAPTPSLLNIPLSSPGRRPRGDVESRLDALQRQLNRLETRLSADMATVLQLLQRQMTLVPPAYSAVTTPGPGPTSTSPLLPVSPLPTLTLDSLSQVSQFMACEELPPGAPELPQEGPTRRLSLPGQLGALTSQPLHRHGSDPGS

[6] = system: MDA-MB-231; test: Antiproliferative activity against human MDA-MB-231 cells; assay type: functional; details: for GI50: Homo sapiens, MDA-MB-231
Outline: (§1)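 Proliferation-inhibition concentration-response in the tumour cell lines, run as part of a gemcitabine potentiation assay, with the compound tested as a single agent without gemcitabine. Single-agent GI50 and GI25 were derived from the response curves. Values are the mean of two duplicated runs.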

[7] = system: SW-620; test: Antiproliferative activity against human SW620 cells; assay type: functional; details: for GI50: Homo sapiens, SW-620; outline: as §1
[8] = system: NCI-H460; test: Antiproliferative activity against human H460 cells harboring dominant negative p53 construct; assay type: functional; details: for GI50: Homo sapiens, NCI-H460; outline: as §1
[9] = biological target: T2, Serine/threonine-protein kinase Chk1 (Homo sapiens) (UniProt O14757)
T2 sequence (whole entry): T1 sequence (O14757 whole entry)

[10] = biological target: T2, Serine/threonine-protein kinase Chk1 (Homo sapiens); remark: listed apart in the source
[11] = biological target: T2, Serine/threonine-protein kinase Chk1 (Homo sapiens); remark: listed apart in the source
[12] = Half life in iv dosed mouse plasma; assay type: ADME, organism-based
[13] = Half life in iv dosed rat plasma; assay type: ADME, organism-based
[14] = Clearance in iv dosed mouse plasma; assay type: ADME, organism-based
[15] = Clearance in iv dosed rat plasma; assay type: ADME, organism-based
[16] = Clearance in iv dosed dog plasma; assay type: ADME, organism-based, Canis lupus familiaris
[17] = Half life in iv dosed dog plasma; assay type: ADME, organism-based, Canis lupus familiaris
[18] = Volume of distribution at steady state in iv dosed dog plasma; assay type: ADME, organism-based, Canis lupus familiaris; details: read-out: Vdss
[19] = Volume of distribution at steady state in iv dosed mouse plasma; assay type: ADME, organism-based; details: read-out: Vdss
[20] = Volume of distribution at steady state in iv dosed rat plasma; assay type: ADME, organism-based; details: read-out: Vdss
[21] = system: HCT-116; test: Abrogation of topotecan-induced G2 phase arrest in human HCT116 cells xenografted in mouse hollow fiber model assessed as ratio of cell levels at G2 phase to G1 phase at 10 mg/kg, iv after 30 hrs relative to control; assay type: functional

- pIC50 [1]: 6.48
- solubility [2]: > 1000 µM
Compound: NC(=O)c1cnc(N[C@H]2CCCNC2)c2cc(-c3ccccc3)oc12

- pIC50 [1]: 7.08
Compound: NC(=O)c1cnc(N[C@H]2CCCN[C@@H]2CCO)c2cc(-c3ccccc3)sc12 (racemic)
- pIC50 [5]: < 4.50

- pIC50 [1]: 7.25
- intrinsic clearance [3]: 11 µL/min/mg
- intrinsic clearance (CLint) [4]: < 5 µL/min/mg
Compound: NC(=O)c1cnc(SC2CCCNC2)c2cc(-c3ccccc3)sc12 (racemic)
- pIC50 [5]: 5.31

- pIC50 [1]: 7.08
- intrinsic clearance [3]: > 120 µL/min/mg
- intrinsic clearance (CLint) [4]: 35 µL/min/mg
Compound: NC(=O)c1cnc(O[C@H]2CCCNC2)c2cc(-c3ccccc3)sc12

- pIC50 [1]: 6.18
Compound: NC(=O)c1cnc(N(CCc2ccccc2)[C@H]2CCCNC2)c2cc(-c3ccccc3)sc12

- pIC50 [1]: 7.85
Compound: NC(=O)c1cnc(N[C@H]2CCCNC2)c2cc(-c3cnn(Cc4ccccc4)c3)sc12

- pIC50 [1]: 7.60
- intrinsic clearance [3]: 37 µL/min/mg
- intrinsic clearance (CLint) [4]: 10 µL/min/mg
Compound: CN(c1ncc(C(N)=O)c2sc(-c3ccccc3)cc12)[C@H]1CCCNC1
- pIC50 [5]: 5.57

- pIC50 [1]: 6.85
Compound: CN1CCC[C@H](Nc2ncc(C(N)=O)c3sc(-c4ccccc4)cc23)C1

- pIC50 [1]: 7.68
Compound: C[C@@H]1CC[C@H](Nc2ncc(C(N)=O)c3sc(-c4ccccc4)cc23)CN1 (racemic)

- pIC50 [1]: 8.00
Compound: NC(=O)c1cnc(N[C@H]2CNCC[C@@H]2O)c2cc(-c3ccccc3)sc12 (racemic)
- pIC50 [5]: < 4.50

- pIC50 [1]: 7.10
Compound: NC(=O)c1cnc(N(CCO)[C@H]2CCCNC2)c2cc(-c3ccccc3)sc12
- pIC50 [5]: < 4.50

- pIC50 [1]: 7.16
Compound: C[C@@H]1NCCC[C@@H]1Nc1ncc(C(N)=O)c2sc(-c3ccccc3)cc12
- pIC50 [5]: 5.23

- pIC50 [1]: 7.92
Compound: C[C@@H]1CC[C@H](Nc2ncc(C(N)=O)c3sc(-c4ccccc4)cc23)[C@H](C)N1 (racemic)
- pIC50 [5]: 5.08

- pIC50 [1]: 7.46
Compound: CCN(c1ncc(C(N)=O)c2sc(-c3ccccc3)cc12)[C@H]1CCCNC1
- pIC50 [5]: 5.62

- pIC50 [1]: 5.59
Compound: NC(=O)c1cnc(N[C@H]2CCCNC2)c2sc(-c3ccccc3)cc12
- pIC50 [5]: < 4.50

Second part, the compound before the results:

Compound: NC(=O)c1cnc(N[C@H]2CCCNC2)c2cc(-c3cccs3)sc12
- pIC50 [1]: 7.82
- solubility [2]: > 1000 µM
- intrinsic clearance [3]: 36 µL/min/mg
- intrinsic clearance (CLint) [4]: 9.1 µL/min/mg
- pIC50 [5]: < 4.52

Compound: NC(=O)Nc1sc(-c2ccccc2)cc1C(=O)N[C@H]1CCCNC1
- solubility [2]: > 2000 µM
- GI25 [6]: 300 nM
- GI50 [6]: 596 nM
- GI25 [7]: 420 nM
- GI50 [7]: 839 nM
- GI25 [8]: 620 nM
- GI50 [8]: 1230 nM
- pIC50 [5]: < 4.50
- PF [9]: 9
- PF [10]: 11
- PF [11]: 67

Compound: Cn1cc(-c2cc3c(N[C@H]4CCCNC4)ncc(C(N)=O)c3s2)cn1
- pIC50 [1]: 8.22

Compound: Nc1ccn([C@@H]2O[C@H](CO)[C@@H](O)C2(F)F)c(=O)n1 [GEMCITABINE]
- GI50 [6]: 251 nM
- GI50 [7]: 840 nM
- GI50 [8]: 2080 nM

Compound: NC(=O)c1ccc(N[C@H]2CCCNC2)c2cc(-c3ccc(F)cc3)[nH]c12
- pIC50 [1]: 7.64
- solubility [2]: 380 µM (≈ 134 µg/mL)
- pIC50 [5]: 5.17

Compound: NC(=O)c1cnc(N[C@H]2CCCNC2)c2cc(-c3cccc(F)c3)sc12
- pIC50 [1]: 7.92
- solubility [2]: 334 µM (≈ 124 µg/mL)
- GI25 [6]: 320 nM
- GI50 [6]: 641 nM
- GI25 [7]: 420 nM
- GI50 [7]: 841 nM
- GI25 [8]: 1450 nM
- GI50 [8]: 2900 nM
- half-life [12]: 8.5 h
- half-life [13]: 4.4 h
- clearance [14]: 28 mL/min/kg
- clearance [15]: 196 mL/min/kg
- clearance [16]: 10 mL/min/kg
- half-life [17]: 5.1 h
- Vd [18]: 4.4 L/kg
- Vd [19]: 4.6 L/kg
- Vd [20]: 54.3 L/kg
- PF [9]: 4
- PF [10]: 11
- PF [11]: 38

Compound: NC(=O)c1ccc(N[C@H]2CCCNC2)c2cc(-c3ccc(Cl)cc3)[nH]c12
- pIC50 [1]: 7.82
- solubility [2]: 320 µM (≈ 118 µg/mL)
- pIC50 [5]: 5.39

Compound: NC(=O)c1cnc(N[C@H]2CCCNC2)c2cc(-c3cn[nH]c3)sc12
- pIC50 [1]: 7.70

Compound: C[C@H]1NCCC[C@@H]1Nc1ncc(C(N)=O)c2sc(-c3ccccc3)cc12
- pIC50 [1]: 8.22
- intrinsic clearance [3]: < 10 µL/min/mg
- intrinsic clearance (CLint) [4]: < 5 µL/min/mg
- GI25 [6]: 150 nM
- GI50 [6]: 306 nM
- GI25 [7]: 360 nM
- GI50 [7]: 725 nM
- half-life [12]: 3.4 h
- half-life [13]: 5.1 h
- clearance [14]: 29 mL/min/kg
- clearance [15]: 105 mL/min/kg
- clearance [16]: 10 mL/min/kg
- half-life [17]: 9.4 h
- Vd [18]: 7.1 L/kg
- Vd [19]: 4.6 L/kg
- Vd [20]: 24 L/kg
- pIC50 [5]: < 4.50
- PF [9]: 5
- PF [10]: 11
- PF [11]: 124

Compound: NC(=O)c1cnc(N[C@H]2CCCNC2)c2cc(-n3ccnc3)sc12
- pIC50 [1]: 7.62

Compound: NC(=O)c1ccc(N[C@H]2CCCNC2)c2cc(-c3cccc(F)c3)[nH]c12
- pIC50 [1]: 8.05
- pIC50 [5]: 5.11

Compound: NC(=O)c1cnc(N[C@H]2CCCNC2)c2cc(-c3ccccc3)sc12
- pIC50 [1]: 8.15
- solubility [2]: > 1000 µM
- intrinsic clearance [3]: 32 µL/min/mg
- intrinsic clearance (CLint) [4]: 9.2 µL/min/mg
- GI25 [6]: 270 nM
- GI50 [6]: 536 nM
- GI25 [7]: 490 nM
- GI50 [7]: 970 nM
- GI25 [8]: 900 nM
- GI50 [8]: 1800 nM
- half-life [12]: 1.5 h
- half-life [13]: 3.1 h
- clearance [14]: 45 mL/min/kg
- clearance [15]: 295 mL/min/kg
- clearance [16]: 11 mL/min/kg
- half-life [17]: 5.4 h
- Vd [18]: 3.7 L/kg
- Vd [19]: 4 L/kg
- Vd [20]: 75 L/kg
- Ratio [21]: 3.2
- pIC50 [5]: 4.71
- PF [9]: 5
- PF [10]: 12
- PF [11]: 28

Compound: NC(=O)c1cnc(N[C@H]2CCCNC2)c2cc(-c3ccsc3)sc12
- pIC50 [1]: 8.22
- solubility [2]: 980 µM (≈ 351 µg/mL)
- intrinsic clearance [3]: 72 µL/min/mg
- intrinsic clearance (CLint) [4]: 29 µL/min/mg
- pIC50 [5]: 4.55

Compound: NC(=O)c1cnc(N[C@H]2CCCNC2)c2sc(-c3cccc(F)c3)cc12
- pIC50 [1]: 5.17

Compound: NC(=O)c1ccc(N[C@H]2CCCNC2)c2cc(-c3ccccc3)[nH]c12
- pIC50 [1]: 7.51
- solubility [2]: 280 µM (≈ 93.6 µg/mL)
- intrinsic clearance [3]: 120 µL/min/mg
- intrinsic clearance (CLint) [4]: 21 µL/min/mg
- pIC50 [5]: 4.94
